Measurements: publication PMC8561236 (Cell Reports Medicine, 2021)
Blank lines part the entries; values can stand above or below the compound they belong to.

Experiments:
[1] = Pharmacokinetic study in rats; assay type: in vivo, Lewis rats; conditions: rat, EC2319 subcutaneous 500 nmol/kg; analyte = label
[2] = Pharmacokinetic study in dogs; assay type: in vivo, beagle dogs; conditions: dog
FRβ = conditions: cited from earlier work
RAW264.7 cells = conditions: same experimental condition; cited from earlier work
[3] = system: Ly6Chigh monocytes in EAU mice; experiment: Experimental autoimmune uveitis; parameters: species or system B10.RIII mice; conditions: mouse, in vivo, 200 mg/kg
[4] = system: CD172+ CD43− monocytes in anti-GBM rats; experiment: Anti-GBM induced glomerulonephritis, blood monocyte analysis; assay type: in vivo, Wistar Kyoto rats; conditions: oral, 4.56 μmol/kg on day 0 or 575 nmol/kg on days 0 and 3, day 6 whole blood
How it was run: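 Male WKY rats on folate-deficient diet for 10 days, then IV anti-GBM serum (25 μL/100 g); diet continued. Dosing at 8 h (day 0) and day 3, ± 300-fold molar excess FA competitor; n = 3. Blood in 5 mM K2EDTA, analysed next day: RBC lysis of 100 μL blood, flow staining. CD172+CD43− monocytes expressed as percentage of total leukocytes.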

- AUClast (% Total) [1]: 9.17%
- difference in AUClast between EC2319-derived AMT and the AMT adduct [2]: 3- to 7 fold
- share of total AUClast ([2]; both dosing routes (intravenous 1 mg/kg, subcutaneous 2.43 mg/kg), analyte = label): 1.37%–2.99%
SMILES: Nc1nc(N)c2nc(CNc3ccc(C(=O)N[C@@H](CCC(=O)O)C(=O)O)cc3)cnc2n1 [AMT, Aminopterin]
- binding affinity toward FRβ (FRβ): negligible

SMILES: Nc1nc(=O)c2nc(CNc3ccc(C(=O)N[C@@H](CCC(=O)O)C(=O)O)cc3)cnc2[nH]1 [FA, Folic acid]
- biological effect of FA alone (RAW264.7 cells): did not show an immediate biological effect

SMILES: CNC(=O)c1cc(Oc2ccc3nc(N[C@@H]4CCCC[C@H]4O)sc3c2)ccn1 [BLZ945]
- effect on classical (R1, Ly6Chigh CD43+) monocytes [3]: reduced significantly to background levels

SMILES: CN(Cc1cnc2nc(N)nc(N)c2n1)c1ccc(C(=O)N[C@@H](CCC(=O)O)C(=O)O)cc1 [MTX, Methotrexate]
- effect on CD172+ CD43− monocytes [4]: ineffective
